Reference: PMC5989537 (Journal of natural products, 2018)
Like-named read-outs stand apart in the source and are kept apart here.

What was measured:
[1] = system: L. amazonensis promastigotes; assay: Anti-leishmanial MTT viability assay, L. amazonensis promastigotes; type: cell-based, Leishmania (L.) amazonensis
T. cruzi epimastigotes = assay: Anti-T. cruzi MTT viability assay, epimastigotes; type: cell-based, Trypanosoma cruzi
P. falciparum (3D7) = assay: Anti-plasmodial SYBR green assay, P. falciparum 3D7 blood parasites; type: cell-based, Plasmodium falciparum
P. falciparum [2] = conditions: cited from earlier work
T. brucei rhodesiense = conditions: cited from earlier work
Leishmania donovani = conditions: cited from earlier work
T. cruzi = conditions: cited from earlier work
[3] = system: L. infantum promastigotes; assay: Anti-leishmanial MTT viability assay, L. infantum promastigotes; type: cell-based, Leishmania (L.) infantum
HepG2 = assay: Cytotoxicity on HepG2 cells; type: cell-based; conditions: HepG2, 24 h, MTT
HepG2 cells = assay: HepG2 cell morphology by microscopy after treatment; type: cell-based, human; conditions: 24 h, concentration 10-fold higher than IC50 (10 μM)
P. falciparum [4] = assay: Stage-specific inhibitory activity on highly-synchronized parasites; type: cell-based, Plasmodium falciparum; conditions: 10-fold IC50, synchronized parasites
P. falciparum [5] = assay: In vitro association with artesunate; type: cell-based, Plasmodium falciparum; conditions: isobologram analysis
[6] = system: intracellular L. (L.) amazonensis amastigotes; assay: Intracellular L.; type: cell-based, Leishmania (L.) amazonensis; conditions: for intracellular parasitism (in words): 6.125, 25, 50 or 100 μM, 24 h; for reduction of the amastigote number over the control group: at higher concentrations, 24 h incubation, infected BALB/c macrophages
Outline: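 BALB/c bone-marrow-derived macrophages infected with stationary-phase L. (L.) amazonensis promastigotes (MHOM/BR/1973/M2269) at MOI 10 for 1 h, washed three times with PBS, then held 24 h at 33 °C, 5% CO2. Test compound added at 6.125, 25, 50 or 100 μM for 24 h at 33 °C. Cells washed, MeOH-fixed and stained; amastigotes counted in 300 cells on triplicate coverslips. Percent reduction taken versus untreated infected cells; two independent experiments.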

[7] = Plasmodium falciparum, 3D7, read-out: P. falciparum (3D7) EC50+/−S.D., 3D7 sensitive strain, SYBR green

Compound	anti-plasmodial activity against P. falciparum (in words) (P. falciparum (3D7))	EC50 (P. falciparum (3D7); [7]) [µM]	other results
O=C(NCCSCCNC(=O)c1cc(Br)c(Br)[nH]1)c1cc(Br)c(Br)[nH]1 [Compound 27]	inactive	> 10	anti-parasitic activity against L. (L.) amazonensis (in words) [1]: active, but considerably less potent; anti-parasitic activity against T. cruzi (in words) (T. cruzi epimastigotes): weak activity
O=C(NCCCCNCCCNC(=O)c1ccc(F)[nH]1)c1ccc(F)[nH]1 [Compound 35]	completely inactive	> 10	–
O=C(NCCCCNCCCNC(=O)c1cc(Br)c[nH]1)c1cc(Br)c[nH]1 [Compound 31, 2,21-debromopseudoceratidine]	–	7 ± 1	–
CN(CCCCNC(=O)c1cc(Br)c(Br)[nH]1)CCCNC(=O)c1cc(Br)c(Br)[nH]1 [Compound 16, N-Methyl-pseudoceratidine]	still active	4 ± 1	–
Cc1ccc(C(=O)NCCCCNCCCNC(=O)c2ccc(C)s2)s1 [Compound 43]	–	> 10	–
COC(=O)c1cc(Br)c(Br)[nH]1	–	–	anti-parasitic activity against P. falciparum (P. falciparum [2]): 7.9 µg/mL
O=C(NCCCCNCCCNC(=O)c1nc2ccccc2[nH]1)c1nc2ccccc2[nH]1 [Compound 39]	–	> 10	–
Nc1ncc(/C=C/CNC(=O)c2cc(Br)c(Br)[nH]2)[nH]1 [Oroidin]	–	–	anti-parasitic activity against P. falciparum (P. falciparum [2]): 3.9 µg/mL; activity against T. brucei rhodesiense (T. brucei rhodesiense): 17.3 µg/mL; activity against Leishmania donovani (in words) (Leishmania donovani): inactive; activity against T. cruzi (in words) (T. cruzi): inactive
O=C(NCCCCNCCCNC(=O)c1ccc[nH]1)c1ccc[nH]1 [Compound 29]	completely inactive	> 10	–
O=C(NCCCCCCCCNC(=O)c1cc(Br)c(Br)[nH]1)c1cc(Br)c(Br)[nH]1 [Compound 21]	inactive	> 10	–
O=C(NCCCCNCCCNC(=O)c1cc(Br)c(Br)[nH]1)c1cc(Br)c(Br)[nH]1 [Compound 1, pseudoceratidine]	–	1.1 ± 0.1	anti-parasitic activity against L. (L.) infantum (in words) [3]: essentially inactive; anti-parasitic activity against L. (L.) amazonensis (in words) [1]: essentially inactive; anti-parasitic activity against T. cruzi (in words) (T. cruzi epimastigotes): essentially inactive; HepG2 MDL50+/−S.D. (HepG2): 16 ± 1 (14.6 – 17.4) μM; toxicity for HepG2 cells by microscopic morphology (HepG2 cells): not toxic; stage-specific inhibitory activity (in words) (P. falciparum [4]): inhibitory activity in the early ring stages; interaction effect in combination with artesunate (P. falciparum [5]): additive
O=C(NCCCNCCCCNCCCNC(=O)c1cc(Br)c(Br)[nH]1)c1cc(Br)c(Br)[nH]1 [Compound 23]	as active as pseudoceratidine	1.9 ± 1.2	anti-parasitic activity against L. (L.) amazonensis (in words) [1]: active, but considerably less potent; EC50 (P. falciparum (3D7); read-out: P. falciparum (3D7) EC50+/−S.D., 3D7 sensitive strain, SYBR green): 2 ± 1 µM; intracellular parasitism (in words) [6]: reduced in a dose-dependent manner; reduction of the amastigote number over the control group [6]: approximately 80%
O=C(NCCCCCNC(=O)c1cc(Br)c(Br)[nH]1)c1cc(Br)c(Br)[nH]1 [Compound 20]	inactive	> 10	anti-parasitic activity against L. (L.) amazonensis (in words) [1]: active, but considerably less potent; anti-parasitic activity against T. cruzi (in words) (T. cruzi epimastigotes): good anti-parasitic activity
O=C(NCCCCNCCCNC(=O)c1cc2ccccc2[nH]1)c1cc2ccccc2[nH]1 [Compound 38]	–	> 10	–
Cc1ccc(C(=O)NCCCCNCCCNC(=O)c2ccc(C)o2)o1 [Compound 51]	completely inactive	–	–
O=C(O)c1cc(Br)c(Br)[nH]1 [4,5-dibromo-1H-pyrrole-2-carboxylic acid]	–	–	anti-parasitic activity against P. falciparum (P. falciparum [2]): 5.8 µg/mL
O=C(NCCCCCCNCCCCCCNC(=O)c1cc(Br)c(Br)[nH]1)c1cc(Br)c(Br)[nH]1 [Compound 25]	as active as pseudoceratidine	2 ± 1	–
[N-]=[N+]=NCC(=O)N(CCCCNC(=O)c1cc(Br)c(Br)[nH]1)CCCNC(=O)c1cc(Br)c(Br)[nH]1 [Compound 17]	inactive	> 10	anti-parasitic activity against L. (L.) infantum (in words) [3]: inactive; anti-parasitic activity against L. (L.) amazonensis (in words) [1]: inactive; anti-parasitic activity against T. cruzi (in words) (T. cruzi epimastigotes): inactive
O=C(NCCCCNCCCNC(=O)c1ccc(Br)s1)c1ccc(Br)s1 [Compound 42]	–	> 10	anti-parasitic activity against L. (L.) amazonensis (in words) [1]: active, but considerably less potent; intracellular parasitism (in words) [6]: reduced in a dose-dependent manner; reduction of the amastigote number over the control group [6]: approximately 80%
O=C(NCCCCNCCCNC(=O)c1cccc(Cl)n1)c1cccc(Cl)n1 [Compound 46]	–	> 10	–
O=C(NCCCCCNC(=O)c1ccc[nH]1)c1ccc[nH]1 [Compound 28]	–	> 10	–
Cc1cccc(C(=O)NCCCCNCCCNC(=O)c2cccc(C)n2)n1 [Compound 47]	–	> 10	–
O=C(NCCCCNCCCNC(=O)c1cc(Br)c(Br)o1)c1cc(Br)c(Br)o1 [Compound 50]	–	3 ± 1	anti-parasitic activity against L. (L.) amazonensis (in words) [1]: active, but considerably less potent; intracellular parasitism (in words) [6]: reduced in a dose-dependent manner; reduction of the amastigote number over the control group [6]: approximately 80%
O=C(NCCCCNCCCNC(=O)c1cc(Cl)c(Cl)[nH]1)c1cc(Cl)c(Cl)[nH]1 [Compound 33]	completely inactive	> 10	–
